# Bioassay records (PubChem)
# KCNQ1 block – blocks the human KCNQ1 potassium channel; CHO-K1 KCNQ1, FluxOR thallium flux fluorescence; stronger effect = higher value; B-score at 10 µM; hit rate 1.3% among 310,000; AID 2642;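 active = compounds whose thallium flux B-score, printed positive for inhibition, exceeds three library SD while starting fluorescence stays within three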;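 also: channel opened by potassium depolarization with thallium stimulus after 20 min compound exposure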
# Target sequence (P51787 whole entry, looked up): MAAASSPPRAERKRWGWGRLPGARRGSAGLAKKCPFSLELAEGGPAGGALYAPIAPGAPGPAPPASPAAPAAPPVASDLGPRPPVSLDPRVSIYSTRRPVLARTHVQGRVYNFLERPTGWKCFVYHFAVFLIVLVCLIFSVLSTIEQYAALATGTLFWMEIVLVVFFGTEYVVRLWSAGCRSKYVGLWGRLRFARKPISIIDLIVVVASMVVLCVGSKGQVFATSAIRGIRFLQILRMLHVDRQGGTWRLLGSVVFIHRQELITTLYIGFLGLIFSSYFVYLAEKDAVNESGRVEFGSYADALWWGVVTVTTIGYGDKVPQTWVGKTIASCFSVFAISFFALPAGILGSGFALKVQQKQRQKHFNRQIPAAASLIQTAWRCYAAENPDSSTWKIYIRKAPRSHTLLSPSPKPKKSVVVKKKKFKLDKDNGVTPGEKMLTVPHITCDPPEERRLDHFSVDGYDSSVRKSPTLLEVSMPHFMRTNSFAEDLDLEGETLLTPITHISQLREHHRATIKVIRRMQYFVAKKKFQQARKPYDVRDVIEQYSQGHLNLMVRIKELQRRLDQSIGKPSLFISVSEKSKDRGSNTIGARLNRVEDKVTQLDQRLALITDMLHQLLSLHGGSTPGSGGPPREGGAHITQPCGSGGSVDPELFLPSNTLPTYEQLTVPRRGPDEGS
# KCNQ1 act – potentiates or activates the human KCNQ1 potassium channel; P51787; CHO-K1 KCNQ1, thallium flux FluxOR fluorescence; stronger effect = higher value; B-score at 10 µM; hit rate 0.35% among 310,000;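 active = fluorescence ratio B-score, a plate-corrected score, at least three library SD, with initial intensity B-score within 5 SD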
#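 Assay system: CHO-K1 cells stably expressing KCNQ1. Medium: assay buffer for compound exposure, DMSO matched across wells. Timing: 37 °C overnight plating, 90-min dark dye load, 20-min compound pretreatment. Signal: kinetic FluxOR fluorescence, 10 s baseline plus 110 s post-stimulus.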
# KCNK9 block – human KCNK9 channel inhibition | hit rate 1.2% among 310,000 | B-score at 10 µM | HEK293 KCNK9, FluxOR thallium flux fluorescence; stronger effect = lower value | Q9NPC2;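 active = ratio B-score over 3 SD below the library mean, with starting fluorescence within 5 SD of its mean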;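 also: negative B-score means less thallium flux so channel inhibition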
# hERG rescue – hERG (human) protection from proarrhythmic block. CHO-hERG, FluxOR thallium flux, dofetilide IC70 present. activation (rescue from dofetilide block), less the hit threshold, % at 10 µM. AID 1511. hit rate 0.51% among 310,000;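 active = activation above the mean of controls blocked by dofetilide plus 5 SD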;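 also: thallium influx through hERG after potassium depolarization seen as dye fluorescence rise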
# KCNK3 inh – human KCNK3 channel inhibition, primary screen; hit rate 0.84% among 340,000; B-score at 10 µM; CHO-KCNK3 thallium flux, FluxOR fluorescence; stronger effect = lower value; AID 602410; O14649;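 active = B-score under library mean minus 4 SD, starting fluorescence ratio at most library mean plus 5 SD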;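 also: more negative B-score means stronger inhibition of thallium flux through KCNK3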
# An asterisk follows results filed as active; i = inactive; . = not tested or not shown; ! = not confirmed by another sample. Only some compounds are listed: those with a hit (about 3.1% of all), similar ones and a draw of the others.
SMILES,KCNQ1 block,KCNQ1 act,KCNK9 block,hERG rescue,KCNK3 inh
Cc1c(NC(=O)C(C)OC(=O)c2cc(-c3cccc4ccccc34)nc3ccccc23)c(=O)n(-c2ccccc2)n1C (configuration not stated),6*,i,i,-18,i
O=C1CCCN1c1ccc(S(=O)(=O)N2CCCCC2)cc1,i,i,i,0,i
Cn1ccnc1Sc1cc(NCCCO)c([N+](=O)[O-])c2nonc12,6*,i,i,-31,i
CCCCn1c(=O)c2ccccc2c2ccccc2c1=O,.,.,.,.,i
Cc1cc(C)c(C)c(S(=O)(=O)N2CCN(c3ncnc4ccccc34)CC2)c1C,.,.,.,.,-10*
Cc1ccc(-c2csc(NC(=O)Cc3ccc(F)cc3)n2)o1,i,14*,i,-14,i
COc1ccccc1-c1nn(Cc2ccccc2)cc1C(=O)NCC(c1ccco1)N1CCCC1 (configuration not stated),.,.,.,.,i
COc1nc(Nc2ccc([N+](=O)[O-])cc2)nc(NC2CCCCC2)n1,i,i,-7.1*,-7,i
CCc1ccccc1Nc1cc(C(=O)NCc2ccccn2)c2ccccc2n1,i,i,-8*,-9,i
COc1cccc(N(C(=O)Cn2nnc(-c3ccc(C)o3)n2)C(C(=O)NC(C)(C)C)c2cccs2)c1 (configuration not stated),i,i,i,6.4*,i
COC(=O)C1CCCCN1C(=O)c1cc(COc2cccc3cccnc23)on1 (configuration not stated),i,i,i,-6,i
CC(=O)Nc1nc(S(=O)(=O)c2ccc(C)cc2)c(Cl)s1,i,i,i,-8,i
CC(C)=C1C(=O)NN(c2ccc(F)c(Cl)c2)C1=O,i,i,i,1,i
C=CCNC(=S)NC1CC(C)(C)NC(C)(C)C1,i,i,i,-6,i
O=C(NC(=S)Nc1ccc(CN2CCCCC2)cc1)c1cccc(OCc2ccccc2)c1,8*,i,i,-43,i
COc1cccc(C(=O)C2CCCN(Cc3cccn3-c3ccccn3)C2)c1 (configuration not stated),i,i,i,-23,i
O=[N+]([O-])c1ccc(Nc2ccccc2)c2nonc12,i,i,i,-3,i
CCOC(=O)c1sc(NC(=O)c2cc(-c3ccccc3C)nc3ccccc23)c(C#N)c1C,10*,i,i,-28,i
CCOC(=O)C1C(=O)C=C(c2ccc([N+](=O)[O-])cc2)CC1c1ccccc1 (configuration not stated),6*,i,i,-17,i
CCCCC(=O)Nc1cc(C)c(NC(=O)c2ccco2)cn1,i,i,i,5.5*,i
CCCCN(CCCC)C1=Nc2ccccc2N/C1=C(/C#N)C(=O)OCC,7*,i,i,-7,i
CC(=O)c1c(N2CCCCC2)nc(=S)n(Cc2ccccc2)c1C,i,i,i,-11,i
CCN(CC)S(=O)(=O)c1ccc(N2CCOCC2)c(NC(=O)COc2ccccc2C)c1,.,.,.,.,i
CCCCOC(=O)c1cc(C)nc2ccc(Br)cc12,i,i,i,6.5*,i
Cc1ccc(S(=O)(=O)N(C)C)cc1NC(=O)COC(=O)/C(=C/c1ccc(F)cc1)c1cccs1,i,i,-7.3*,-7,i
SMILES,KCNQ1 block,KCNQ1 act,KCNK9 block,hERG rescue,KCNK3 inh
ClCC(CNCc1ccccc1)c1ccccc1 (configuration not stated),.,.,.,.,i
O=C(NC(=S)NNC(=O)c1cccs1)c1ccccc1,6*,i,i,-12,i
CC(C)CCOP(=O)(c1ccccc1)c1ccccc1,i,i,-6.8*,-7,i
COc1cc(/C=C2\C(=O)N(c3ccccc3)N=C2C)ccc1Oc1ccc([N+](=O)[O-])cc1[N+](=O)[O-],.,.,.,.,i
CC(C)(C)c1ccc(C(=O)CC(=O)c2cc(Cl)ccc2O)cc1,i,i,i,7.7*,i
COc1ccccc1CNCc1cccc(Oc2ccccc2)c1,i,8*,i,-15,i
COc1ccc(NC2c3ccccc3C(=O)N2c2ccccn2)cc1 (configuration not stated),i,i,i,-14,i
Cc1cc(N(C)C)ccc1[N+](=O)[O-],i,i,i,4.7*,i
CC(=O)c1ccc(NC(=O)c2ccc(NC(=O)c3ccco3)cc2)cc1,i,i,i,-5,i
